Measurements taken from ChEMBL document CHEMBL2434962, “Benzohydroxamic acids as potent and selective anti-HCV agents” (Bioorg Med Chem Lett, 2013).
Activity calls are given as the source filed them. The rule behind the calls is not given here.

Experiments:
Hepatitis C virus = assay: Antiviral activity against HCV in human Huh-luc/neo7 cells after 72 hrs by luciferase reporter gene assay; type: functional, organism-based, Hepacivirus hominis
Method in brief: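 Huh7 cells persistently carrying full-genome HCV replicon treated with compound (e.g., 0, 1, 5, 25, 125 µM) for 72 h; replicon translation/replication read as firefly luciferase activity; EC50 from dose-response.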

[1] = Selectivity index, ratio of CC50 for human Huh-luc/neo7 cells to EC50 for HCV
[2] = Cytotoxicity against human HuH7 cells expressing luc/neo after 72 hrs by MTT assay; type: cell-based, Huh-7
RD [3] = assay: Cytotoxicity against human RD cells assessed as morphological changes incubated at 125 uM for 72 hrs and at 250 uM for 7 hrs by Hoechst 33342 staining-based fluorescence microscopy; type: cell-based
Method in brief: (§1)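 RD cells incubated 72 h at 125 µM, then 7 h more at 250 µM (time of PV reproduction cycle); monolayer density by light transmission imaging and nuclear morphology by fluorescence microscopy after Hoechst 33342 DNA staining, compared with untreated controls.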

Enterovirus C [4] = assay: Antiviral activity against poliovirus infected in human RD cells assessed as nuclear alteration pretreated at 125 uM for 72 hrs followed by viral infection and compound treatment at 250 uM for 7 hrs by Hoechst 33342 staining-based fluorescence microscopy; type: functional, cell-based
Method in brief: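 RD cells were pretreated with compound for 72 h at 125, then infected with poliovirus at an MOI of ~20 or ~600 PFU/cell and held at 250 for 7 h. Nuclear DNA was stained with Hoechst33342, and nuclear alterations were scored by fluorescence microscopy right after infection or at 7 h.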

RD [5] = assay: Cytotoxicity against human RD cells assessed as cell density incubated at 125 uM for 72 hrs and at 250 uM for 7 hrs by light transmission spectroscopy relative to vehicle-treated control; type: cell-based; method in brief: as §1
Enterovirus C [6] = assay: Antiviral activity against poliovirus infected in human RD cells assessed as destruction of RD cell monolayer pretreated at 125 uM for 72 hrs followed by viral infection and compound treatment at 250 uM for 7 hrs by light microscopy; type: functional, cell-based
Method in brief: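 RD cells were pretreated with compound for 72 h at 125, then infected with poliovirus at an MOI of ~20 or ~600 PFU/cell and incubated at 250 for 7 h. The integrity of the cell monolayer was examined by light microscopy right after infection or at 7 h.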

SMILES | EC50 (Hepatitis C virus) | Ratio CC50/EC50 [1] | CC50 at 72 h [2] | Activity (RD [3]) | Activity (Enterovirus C [4]) | Activity (RD [5]) | Activity (Enterovirus C [6])
COc1ccc(C)cc1C(=O)NO | 10 µM | 80 | 800 µM | – | – | – | –
Cc1ccc(C(=O)NO)c(Cl)c1 | 1.5 µM | 93 | 140 µM | – | – | – | –
CONC(=O)c1ccccc1OC | > 300 µM | – | > 800 µM | – | – | – | –
O=C(NO)c1ccccc1[N+](=O)[O-] | 1 µM | 55 | 55 µM | – | – | – | –
COc1cccc(OC)c1C(=O)NO | 50 µM | >16 | > 800 µM | – | – | – | –
O=C(NO)c1cccc([N+](=O)[O-])c1 | 5 µM | 32 | 160 µM | – | – | – | –
CONC(=O)c1ccccc1 | > 300 µM | – | > 800 µM | – | – | – | –
NC(=NO)c1ccccc1 [BENZAMIDOXIME] | 270 µM | – | > 800 µM | – | – | – | –
O=C(NO)c1ccc(Cl)cc1Cl | 0.8 µM | 175 | 140 µM | – | – | – | –
O=C(NO)c1ccccc1Br | 3 µM | 90 | 270 µM | – | – | – | –
Cc1ccc(C(=O)NO)cc1 | 8 µM | 14 | 110 µM | – | – | – | –
O=C(NO)c1ccc(Br)cc1 | 2 µM | 13 | 25 µM | – | – | – | –
COc1ccccc1/C(N)=N/O | > 300 µM | – | > 800 µM | – | – | – | –
O=C(NO)c1ccccc1OCCOc1ccccc1C(=O)NO | 35 µM | >23 | > 800 µM | – | – | – | –
COc1cc(C)ccc1C(=O)NO | 15 µM | 60 | 900 µM | – | – | – | –
O=C(NO)c1ccccc1Cl | 2 µM | 165 | 330 µM | – | – | – | –
O=C(NO)c1ccccc1F | 15 µM | 20 | 300 µM | – | – | – | –
CCCCOc1ccccc1C(=O)NO | 10 µM | 38 | 380 µM | – | – | – | –
O=C(NO)c1cc([N+](=O)[O-])ccc1O | 160 µM | >6 | > 1000 µM | – | – | – | –

SMILES | EC50 (Hepatitis C virus) | Ratio CC50/EC50 [1] | CC50 at 72 h [2] | Activity (RD [3]) | Activity (Enterovirus C [4]) | Activity (RD [5]) | Activity (Enterovirus C [6])
CN(O)C(=O)c1ccccc1O | > 300 µM | – | > 800 µM | Non-toxic | inactive | Non-toxic | inactive
COc1ccc([N+](=O)[O-])cc1C(=O)NO | 3 µM | 120 | 350 µM | – | – | – | –
N/C(=N\O)c1ccccc1O | 140 µM | – | 500 µM | – | – | – | –
O=C(NO)c1ccc([N+](=O)[O-])cc1 | 3 µM | 23 | 70 µM | – | – | – | –
COc1ccccc1C(N)=O | > 300 µM | – | > 800 µM | – | – | – | –
COc1ccc(C(=O)NO)cc1 | 12 µM | 15 | 180 µM | – | – | – | –
O=C(NO)c1cccc(Cl)c1 | 10 µM | 12 | 120 µM | – | – | – | –
Cc1cc(Br)ccc1C(=O)NO | 0.5 µM | 240 | 120 µM | – | – | – | –
O=C(NO)c1ccc(Cl)cc1 | 3 µM | 18 | 55 µM | – | – | – | –
NC(=O)c1ccccc1O [SALICYLAMIDE] | > 300 µM | – | > 800 µM | – | – | – | –
CONC(=O)c1ccccc1O | > 300 µM | – | > 800 µM | – | – | – | –
CN(O)C(=O)c1ccccc1 | 65 µM | – | 400 µM | – | – | – | –
O=C(NO)c1cccc(Br)c1 | 12 µM | 26 | 310 µM | – | – | – | –
COc1cccc(C(=O)NO)c1 | 70 µM | 8 | 570 µM | – | – | – | –
COCc1ccccc1C(=O)NO | 170 µM | >6 | > 1000 µM | – | – | – | –
Cc1cccc(C(=O)NO)c1 | 20 µM | 17 | 340 µM | – | – | – | –
COc1ccccc1C(=O)N(C)O | > 300 µM | – | > 800 µM | – | – | – | –
Cc1ccccc1C(=O)NO | 85 µM | 8 | 650 µM | – | – | – | –
